Results published in ChEMBL document CHEMBL3120154, “2-[N-Alkyl(R-phenyl)-aminomethyl]-3-phenyl-7-trifluoromethylquinoxalines as anticancer agents inhibitors of folate enzymes” (Eur J Med Chem, 2014).

Columns and labels:
[1] = target: Thymidylate synthase (Homo sapiens, UniProt P04818); assay: Competitive inhibition of human thymidylate synthase by spectrophotometry
[2] = target: T1, Dihydrofolate reductase (Homo sapiens, UniProt P00374); assay: Competitive inhibition of human dihydrofolate reductase by spectrophotometry
T1 sequence (P00374 whole entry): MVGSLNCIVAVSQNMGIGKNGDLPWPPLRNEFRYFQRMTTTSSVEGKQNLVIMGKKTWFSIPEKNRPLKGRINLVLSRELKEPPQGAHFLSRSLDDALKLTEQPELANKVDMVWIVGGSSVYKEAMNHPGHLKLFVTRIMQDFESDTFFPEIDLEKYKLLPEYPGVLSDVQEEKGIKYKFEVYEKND

[3] = tested on: U-251; assay: Cytotoxicity against human U251 cells at 10^-4 M after 48 hrs by SRB assay; assay type: functional; details: U-251, 48 h, read-out: GI
Summary of the method: (§1)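 Second-stage screen in the 60-cell-line human tumor panel at NCI, over a 5-log range (100, 10, 1, 0.1, 0.01 micromolar). Cells were exposed to drug for 48 h and growth was estimated with a sulforhodamine B protein stain. The value is percent growth inhibition at each concentration.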

[4] = tested on: SNB-75; assay: Cytotoxicity against human SNB75 cells at 10^-4 M after 48 hrs by SRB assay; assay type: functional; details: SNB-75, 48 h, read-out: GI; summary of the method: as §1
[5] = tested on: SF-268; assay: Cytotoxicity against human SF268 cells at 10^-4 M after 48 hrs by SRB assay; assay type: functional; details: SF-268, 48 h, read-out: GI; summary of the method: as §1
[6] = tested on: SW-620; assay: Cytotoxicity against human SW620 cells at 10^-4 M after 48 hrs by SRB assay; assay type: functional; details: SW-620, 48 h, read-out: GI; summary of the method: as §1
[7] = tested on: HCT-116; assay: Cytotoxicity against human HCT116 cells at 10^-4 M after 48 hrs by SRB assay; assay type: functional; details: HCT-116, 48 h, read-out: GI
Summary of the method: (§2)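 Run by NCI on its 60-line human tumor cell panel, after a three-cell-line prescreen. Cells were exposed to drug for 48 h over a 5-log range: 100, 10, 1, 0.1 and 0.01 micromolar. Growth was estimated by sulforhodamine B (SRB) protein staining. Percent growth inhibition (I%) was recorded at each concentration relative to untreated control cells.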

[8] = tested on: NCI-H522; assay: Cytotoxicity against human NCI-H522 cells at 10^-4 M after 48 hrs by SRB assay; assay type: functional; details: NCI-H522, 48 h, read-out: GI
Summary of the method: (§3)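 Run in the NCI 60-cell-line screen after a three-line prescreen. Cells got a 48 h drug exposure; viability/growth was estimated with the sulforhodamine B protein assay. Growth inhibition (I%) was recorded at 100, 10, 1, 0.1 and 0.01 micromolar. Percent growth is relative to untreated control cells, and negative values indicate cell kill.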

[9] = tested on: NCI-H460; assay: Cytotoxicity against human NCI-H460 cells at 10^-4 M after 48 hrs by SRB assay; assay type: functional; details: NCI-H460, 48 h, read-out: GI; summary of the method: as §3
[10] = tested on: NCI-H322M; assay: Cytotoxicity against human NCI-H322M cells at 10^-4 M after 48 hrs by SRB assay; assay type: functional; details: read-out: GI; summary of the method: as §3
[11] = tested on: RPMI-8226; assay: Cytotoxicity against human RPMI8226 cells at 10^-4 M after 48 hrs by SRB assay; assay type: functional; details: RPMI-8226, 48 h, read-out: GI; summary of the method: as §1
[12] = tested on: A549; assay: Cytotoxicity against human A549 cells at 10^-4 M after 48 hrs by SRB assay; assay type: functional; details: A549, 48 h, read-out: GI; summary of the method: as §2
[13] = tested on: MOLT-4; assay: Cytotoxicity against human MOLT4 cells at 10^-4 M after 48 hrs by SRB assay; assay type: functional; details: MOLT-4, 48 h, read-out: GI; summary of the method: as §3
[14] = tested on: HL-60(TB); assay: Cytotoxicity against human HL-60(TB) cells at 10^-4 M after 48 hrs by SRB assay; assay type: functional; details: HL-60, 48 h, read-out: GI
Summary of the method: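 NCI 60-human-tumour-cell-line screen run over a 5-log dose range (100, 10, 1, 0.1 and 0.01 µM). Cells were exposed to drug for 48 h. Growth was estimated by sulforhodamine B protein staining. Values are percent growth inhibition at each concentration, relative to untreated control cells.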

[15] = tested on: NCI-H460; assay: Cytotoxicity against human NCI-H460 cells assessed as cell growth at 10^-4 M after 48 hrs by alamar blue assay relative to untreated control; assay type: functional; details: NCI-H460, 48 h, read-out: Activity
Summary of the method: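 Three-cell-line prescreen. Each line was inoculated and preincubated on a microtiter plate, then the agent was added at a single concentration (10^-4 or 10^-5 M) and incubated 48 h. Endpoint was measured with alamar blue, and growth is reported as a percentage of untreated control cells.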

[16] = Cytotoxicity against human Hs578T cells at 10^-4 M after 48 hrs by SRB assay; assay type: functional; details: Hs-578T, read-out: GI; summary of the method: as §2
[17] = tested on: NCI/ADR-RES; assay: Cytotoxicity against human NCI/ADR-RES cells at 10^-4 M after 48 hrs by SRB assay; assay type: functional; details: read-out: GI; summary of the method: as §3
[18] = Cytotoxicity against human UO31 cells at 10^-4 M after 48 hrs by SRB assay; assay type: functional; details: UO-31, 48 h, read-out: GI; summary of the method: as §1
[19] = tested on: TK-10; assay: Cytotoxicity against human TK10 cells at 10^-4 M after 48 hrs by SRB assay; assay type: functional; details: TK-10, 48 h, read-out: GI; summary of the method: as §1
[20] = tested on: RXF 393; assay: Cytotoxicity against human RXF393 cells at 10^-4 M after 48 hrs by SRB assay; assay type: functional; details: RXF 393, 48 h, read-out: GI; summary of the method: as §1
[21] = tested on: A498; assay: Cytotoxicity against human A498 cells at 10^-4 M after 48 hrs by SRB assay; assay type: functional; details: A498, 48 h, read-out: GI; summary of the method: as §2
[22] = tested on: ACHN; assay: Cytotoxicity against human ACHN cells at 10^-4 M after 48 hrs by SRB assay; assay type: functional; details: read-out: GI; summary of the method: as §2
[23] = tested on: 786-0; assay: Cytotoxicity against human 786-0 cells at 10^-4 M after 48 hrs by SRB assay; assay type: functional; details: 786-0, 48 h, read-out: GI; summary of the method: as §2
[24] = tested on: SK-OV-3; assay: Cytotoxicity against human SKOV3 cells at 10^-4 M after 48 hrs by SRB assay; assay type: functional; details: SK-OV-3, 48 h, read-out: GI; summary of the method: as §1
[25] = tested on: OVCAR-8; assay: Cytotoxicity against human OVCAR8 cells at 10^-4 M after 48 hrs by SRB assay; assay type: functional; details: OVCAR-8, 48 h, read-out: GI; summary of the method: as §1
[26] = Cytotoxicity against human OVCAR4 cells at 10^-4 M after 48 hrs by SRB assay; assay type: functional; details: OVCAR-4, 48 h, read-out: GI; summary of the method: as §1
[27] = tested on: IGROV-1; assay: Cytotoxicity against human IGROV1 cells at 10^-4 M after 48 hrs by SRB assay; assay type: functional; details: IGROV-1, 48 h, read-out: GI; summary of the method: as §2
[28] = tested on: UACC-62; assay: Cytotoxicity against human UACC62 cells at 10^-4 M after 48 hrs by SRB assay; assay type: functional; details: UACC-62, 48 h, read-out: GI; summary of the method: as §1
[29] = Cytotoxicity against human UACC257 cells at 10^-4 M after 48 hrs by SRB assay; assay type: functional; details: UACC-257, 48 h, read-out: GI; summary of the method: as §1
[30] = tested on: SK-MEL-2; assay: Cytotoxicity against human SK-MEL-2 cells at 10^-4 M after 48 hrs by SRB assay; assay type: functional; details: SK-MEL-2, 48 h, read-out: GI; summary of the method: as §1
[31] = tested on: K562; assay: Cytotoxicity against human K562 cells at 10^-4 M after 48 hrs by SRB assay; assay type: functional; details: K562, 48 h, read-out: GI; summary of the method: as §3

SMILES | Ki [2] | inhibition of growth at 100 µM [3] | inhibition of growth at 100 µM [4] | inhibition of growth at 100 µM [5] | inhibition of growth at 100 µM [6] | inhibition of growth at 100 µM [7] | inhibition of growth at 100 µM [8] | inhibition of growth at 100 µM [9] | inhibition of growth at 100 µM [11] | inhibition of growth at 100 µM [12] | inhibition of growth at 100 µM [13] | growth at 100 µM [15] | inhibition of growth at 100 µM [16] | inhibition of growth at 100 µM [17] | inhibition of growth at 100 µM [18] | inhibition of growth at 100 µM [19] | inhibition of growth at 100 µM [20] | inhibition of growth at 100 µM [21] | inhibition of growth at 100 µM [22] | inhibition of growth at 100 µM [23] | further results
C#CCN(Cc1nc2cc(C(F)(F)F)ccc2nc1-c1ccccc1)c1ccc(C)cc1 | 6 µM | 181% | 180% | 76% | 79% | 189% | 134% | 96% | 44% | 84% | 85% | 17% | 113% | 195% | 167% | 181% | 137% | 157% | 193% | 184% | Ki [1]: 0.51 µM; inhibition of growth at 100 µM [10]: 180%; inhibition of growth at 100 µM [14]: 105%; inhibition of growth at 100 µM [24]: 191%; inhibition of growth at 100 µM [25]: 77%; inhibition of growth at 100 µM [26]: 200%; inhibition of growth at 100 µM [27]: 79%; inhibition of growth at 100 µM [28]: 188%; inhibition of growth at 100 µM [29]: 110%; inhibition of growth at 100 µM [30]: 136%
C#CCN(Cc1nc2cc(C(F)(F)F)ccc2nc1-c1ccccc1)c1ccc(F)cc1 | 8 µM | 85% | 54% | 82% | 93% | 94% | 93% | 94% | 117% | 123% | 81% | 6% | 94% | 108% | 83% | 123% | 89% | 104% | 89% | 132% | Ki [1]: 2.38 µM; inhibition of growth at 100 µM [10]: 123%; inhibition of growth at 100 µM [31]: 89%; inhibition of growth at 100 µM [14]: 92%; inhibition of growth at 100 µM [24]: 93%; inhibition of growth at 100 µM [25]: 96%; inhibition of growth at 100 µM [26]: 87%; inhibition of growth at 100 µM [27]: 86%; inhibition of growth at 100 µM [28]: 96%; inhibition of growth at 100 µM [29]: 119%
C#CCN(Cc1nc2cc(C(F)(F)F)ccc2nc1-c1ccccc1)c1ccc(F)c(F)c1 | 8 µM | 59% | < 40% | 91% | 82% | 77% | 85% | 90% | 107% | 107% | 82% | 18% | 70% | 67% | 73% | 48% | 103% | 78% | 56% | 44% | Ki [1]: 3.56 µM; inhibition of growth at 100 µM [31]: 78%; inhibition of growth at 100 µM [14]: 79%; inhibition of growth at 100 µM [24]: < 40%; inhibition of growth at 100 µM [25]: 98%; inhibition of growth at 100 µM [26]: < 40%; inhibition of growth at 100 µM [27]: 58%; inhibition of growth at 100 µM [28]: 73%; inhibition of growth at 100 µM [29]: 146%
CCN(Cc1nc2cc(C(F)(F)F)ccc2nc1-c1ccccc1)c1ccc(OC)c(OC)c1 | 4 µM | 198% | 115% | 99% | 164% | 199% | 164% | 97% | 162% | 177% | 122% | 0% | 162% | 84% | 145% | 109% | 179% | 180% | 142% | 191% | inhibition of growth at 100 µM [10]: 96%; inhibition of growth at 100 µM [31]: 160%; inhibition of growth at 100 µM [14]: 153%; inhibition of growth at 100 µM [24]: 83%; inhibition of growth at 100 µM [25]: 174%; inhibition of growth at 100 µM [26]: 76%; inhibition of growth at 100 µM [27]: 178%; inhibition of growth at 100 µM [28]: 195%; inhibition of growth at 100 µM [29]: 192%; inhibition of growth at 100 µM [30]: 172%
C#CCN(Cc1nc2cc(C(F)(F)F)ccc2nc1-c1ccccc1)c1ccc(OC(F)(F)F)cc1 | 4 µM | 70% | < 40% | 63% | 75% | 99% | 125% | 78% | 88% | 60% | 79% | 7% | < 40% | < 40% | 70% | 64% | 67% | 87% | 65% | 46% | inhibition of growth at 100 µM [10]: 79%; inhibition of growth at 100 µM [31]: 78%; inhibition of growth at 100 µM [24]: < 40%; inhibition of growth at 100 µM [25]: 57%; inhibition of growth at 100 µM [26]: < 40%; inhibition of growth at 100 µM [27]: 81%; inhibition of growth at 100 µM [28]: 64%; inhibition of growth at 100 µM [29]: 44%; inhibition of growth at 100 µM [30]: < 40%
